Assay results as given in ChEMBL document CHEMBL5058577, “EUbOPEN Chemogenomics Library 2 (Multiplex)” (2022).

System: Fibroblast
Assay: Multiplex assay against human fibroblast
Type: toxicity, cell-based
Procedure, shortened: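 At seeding, live cells were stained with Hoechst33342, BioTracker Green Microtubule Cytoskeleton Dye, MitoTracker Red and Annexin V Alexa Fluor 680. After compound addition they were imaged on a CQ1 microscope at 37°C and 5% CO2, and CellPathfinder machine-learning gating sorted them into Hoechst high-intensity objects or normal cells, with normal cells further split into healthy, pyknosed or fragmented nuclei and pyknosed cells into mitotic or apoptotic. Tubulin, mitochondrial-mass and membrane-permeability phenotypes are given as per cents of cells with healthy nuclei.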

[1] = 12 h, 1 µM, compound concentration 1 uM, replicate 1
[2] = 12 h, 1 µM, compound concentration 1 uM, replicate 2
[3] = 12 h, 10 µM, compound concentration 10 uM, replicate 1
[4] = 12 h, 10 µM, compound concentration 10 uM, replicate 2
[5] = 24 h, 1 µM, compound concentration 1 uM, replicate 1
[6] = 24 h, 1 µM, compound concentration 1 uM, replicate 2
[7] = 24 h, 10 µM, compound concentration 10 uM, replicate 1
[8] = 24 h, 10 µM, compound concentration 10 uM, replicate 2
[9] = 48 h, 1 µM, compound concentration 1 uM, replicate 1
[10] = 48 h, 1 µM, compound concentration 1 uM, replicate 2
[11] = 48 h, 10 µM, compound concentration 10 uM, replicate 1
[12] = 48 h, 10 µM, compound concentration 10 uM, replicate 2

CC[C@@H](C)Nc1nc(C)nc2c(-c3ccc(OC)nc3C)c(C)nn12 [PEXACERFONT]
Population Apoptotic (%) [1]: 40% | Population Fragmented Nuclei (%) [1]: 12% | Population Healthy Nuclei (%) [1]: 66% | Population Hoechst High Intensity Objects (%) [1]: 1% | Population Membrane Permeable-Phenotype (%) [1]: 2% | Population Mitochondria Different-Phenotype (%) [1]: 4% | Population Mitotic Cells (%) [1]: 60% | Population Normal (%) [1]: 98% | Population Pyknosed Nuclei (%) [1]: 20% | Population Tubulin-Different-Phenotype (%) [1]: 35% | Total Cell Count [1]: 147 | Population Apoptotic (%) [2]: 25% | Population Fragmented Nuclei (%) [2]: 32% | Population Healthy Nuclei (%) [2]: 44% | Population Hoechst High Intensity Objects (%) [2]: 2% | Population Membrane Permeable-Phenotype (%) [2]: 15% | Population Mitotic Cells (%) [2]: 75% | Population Normal (%) [2]: 97% | Population Pyknosed Nuclei (%) [2]: 24% | Population Tubulin-Different-Phenotype (%) [2]: 65% | Total Cell Count [2]: 103 | Population Apoptotic (%) [3]: 43% | Population Fragmented Nuclei (%) [3]: 15% | Population Healthy Nuclei (%) [3]: 55% | Population Hoechst High Intensity Objects (%) [3]: 2% | Population Membrane Permeable-Phenotype (%) [3]: 0% | Population Mitochondria Different-Phenotype (%) [3]: 19% | Population Mitotic Cells (%) [3]: 56% | Population Normal (%) [3]: 97% | Population Pyknosed Nuclei (%) [3]: 29% | Population Tubulin-Different-Phenotype (%) [3]: 62% | Total Cell Count [3]: 143 | Population Apoptotic (%) [4]: 38% | Population Fragmented Nuclei (%) [4]: 21% | Population Healthy Nuclei (%) [4]: 40% | Population Hoechst High Intensity Objects (%) [4]: 8% | Population Membrane Permeable-Phenotype (%) [4]: 7% | Population Mitochondria Different-Phenotype (%) [4]: 9% | Population Mitotic Cells (%) [4]: 61% | Population Normal (%) [4]: 91% | Population Pyknosed Nuclei (%) [4]: 38% | Population Tubulin-Different-Phenotype (%) [4]: 68% | Total Cell Count [4]: 147 | Population Apoptotic (%) [5]: 52% | Population Fragmented Nuclei (%) [5]: 16% | Population Healthy Nuclei (%) [5]: 70% | Population Hoechst High Intensity Objects (%) [5]: 1% | Population Membrane Permeable-Phenotype (%) [5]: 0% | Population Mitochondria Different-Phenotype (%) [5]: 3% | Population Mitotic Cells (%) [5]: 47% | Population Normal (%) [5]: 98% | Population Pyknosed Nuclei (%) [5]: 13% | Population Tubulin-Different-Phenotype (%) [5]: 38% | Total Cell Count [5]: 157 | Population Apoptotic (%) [6]: 47% | Population Fragmented Nuclei (%) [6]: 35% | Population Healthy Nuclei (%) [6]: 42% | Population Hoechst High Intensity Objects (%) [6]: 3% | Population Membrane Permeable-Phenotype (%) [6]: 20% | Population Mitochondria Different-Phenotype (%) [6]: 2% | Population Mitotic Cells (%) [6]: 52% | Population Normal (%) [6]: 96% | Population Pyknosed Nuclei (%) [6]: 22% | Population Tubulin-Different-Phenotype (%) [6]: 61% | Total Cell Count [6]: 108 | Population Apoptotic (%) [7]: 37% | Population Fragmented Nuclei (%) [7]: 16% | Population Healthy Nuclei (%) [7]: 56% | Population Hoechst High Intensity Objects (%) [7]: 1% | Population Membrane Permeable-Phenotype (%) [7]: 2% | Population Mitochondria Different-Phenotype (%) [7]: 10% | Population Mitotic Cells (%) [7]: 62% | Population Normal (%) [7]: 98% | Population Pyknosed Nuclei (%) [7]: 27% | Population Tubulin-Different-Phenotype (%) [7]: 68% | Total Cell Count [7]: 139 | Population Apoptotic (%) [8]: 38% | Population Fragmented Nuclei (%) [8]: 18% | Population Healthy Nuclei (%) [8]: 47% | Population Hoechst High Intensity Objects (%) [8]: 7% | Population Membrane Permeable-Phenotype (%) [8]: 20% | Population Mitochondria Different-Phenotype (%) [8]: 6% | Population Mitotic Cells (%) [8]: 61% | Population Normal (%) [8]: 92% | Population Pyknosed Nuclei (%) [8]: 33% | Population Tubulin-Different-Phenotype (%) [8]: 76% | Total Cell Count [8]: 143 | Population Apoptotic (%) [9]: 54% | Population Fragmented Nuclei (%) [9]: 15% | Population Healthy Nuclei (%) [9]: 69% | Population Hoechst High Intensity Objects (%) [9]: 8% | Population Membrane Permeable-Phenotype (%) [9]: 1% | Population Mitochondria Different-Phenotype (%) [9]: 0% | Population Mitotic Cells (%) [9]: 45% | Population Normal (%) [9]: 91% | Population Pyknosed Nuclei (%) [9]: 15% | Population Tubulin-Different-Phenotype (%) [9]: 30% | Total Cell Count [9]: 160 | Population Apoptotic (%) [10]: 25% | Population Fragmented Nuclei (%) [10]: 40% | Population Healthy Nuclei (%) [10]: 45% | Population Hoechst High Intensity Objects (%) [10]: 1% | Population Membrane Permeable-Phenotype (%) [10]: 26% | Population Mitochondria Different-Phenotype (%) [10]: 4% | Population Mitotic Cells (%) [10]: 75% | Population Normal (%) [10]: 98% | Population Pyknosed Nuclei (%) [10]: 14% | Population Tubulin-Different-Phenotype (%) [10]: 52% | Total Cell Count [10]: 113 | Population Apoptotic (%) [11]: 87% | Population Fragmented Nuclei (%) [11]: 23% | Population Healthy Nuclei (%) [11]: 53% | Population Hoechst High Intensity Objects (%) [11]: 3% | Population Membrane Permeable-Phenotype (%) [11]: 0% | Population Mitochondria Different-Phenotype (%) [11]: 14% | Population Mitotic Cells (%) [11]: 12% | Population Normal (%) [11]: 96% | Population Pyknosed Nuclei (%) [11]: 22% | Population Tubulin-Different-Phenotype (%) [11]: 62% | Total Cell Count [11]: 144 | Population Apoptotic (%) [12]: 52% | Population Fragmented Nuclei (%) [12]: 32% | Population Healthy Nuclei (%) [12]: 50% | Population Hoechst High Intensity Objects (%) [12]: 4% | Population Membrane Permeable-Phenotype (%) [12]: 12% | Population Mitochondria Different-Phenotype (%) [12]: 9% | Population Mitotic Cells (%) [12]: 47% | Population Normal (%) [12]: 95% | Population Pyknosed Nuclei (%) [12]: 16% | Population Tubulin-Different-Phenotype (%) [12]: 76% | Total Cell Count [12]: 134
